Experimental findings from ChEMBL document CHEMBL1139738, “Pyridine-3-propanoic acids: Discovery of dual PPARalpha/gamma agonists as antidiabetic agents” (Bioorg Med Chem Lett, 2006) are described below.

Data set [1] deals with T1, Peroxisome proliferator-activated receptor alpha (Homo sapiens) (UniProt Q07869).
T1 sequence (whole entry): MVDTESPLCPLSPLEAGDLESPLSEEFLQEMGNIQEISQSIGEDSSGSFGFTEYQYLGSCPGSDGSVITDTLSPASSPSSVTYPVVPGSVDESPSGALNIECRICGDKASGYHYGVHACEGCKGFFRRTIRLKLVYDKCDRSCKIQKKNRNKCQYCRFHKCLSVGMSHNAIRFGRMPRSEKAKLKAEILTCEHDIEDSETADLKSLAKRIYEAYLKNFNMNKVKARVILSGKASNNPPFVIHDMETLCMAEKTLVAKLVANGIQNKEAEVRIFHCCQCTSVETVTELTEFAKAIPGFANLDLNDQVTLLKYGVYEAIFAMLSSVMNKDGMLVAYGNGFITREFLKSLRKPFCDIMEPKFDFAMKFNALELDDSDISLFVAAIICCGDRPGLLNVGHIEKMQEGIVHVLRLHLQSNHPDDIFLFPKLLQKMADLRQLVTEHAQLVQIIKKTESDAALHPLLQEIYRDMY
The data set can be described thus: Agonist activity at human PPAR alpha in a HepG2 cells by PPAR-GAL4 transactivation assay relative to GW-2331. It is filed as functional, cell-based.

The nature of data set [2]: Oral bioavailability in Sprague-Dawley rat. It is filed as ADME, organism-based. The settings on record: in vivo. In a few lines: (§1)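 Pharmacokinetics in male Sprague–Dawley rats given iv and oral doses. Outputs are iv clearance (mL/min/kg), oral half-life, dose-normalized oral AUC (h μg/mL) and oral bioavailability (%).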
For data set [3], the system named is Mus musculus. The data set can be described thus: Reduction of plasma triglycerides in orally dosed db/db mouse at 1 mg/kg after 8 days relative to control. Also on record: scale not given: the % may be the effect or the level left. It is filed as functional. The settings on record: route oral. In a few lines:
(§2)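 Male db/db mice, 7 weeks old, with lean controls, given vehicle or compound by oral gavage once daily for 8 days. Plasma glucose, triglycerides, hematocrit and body weight measured before dosing on day −1 and 2 h post-dose on day 8. Percent change is expressed versus vehicle control, with significance at p < 0.05.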

The subject of data set [4] is Mus musculus. The data set can be described thus: Reduction of hematocrit in orally dosed db/db mouse at 1 mg/kg after 8 days relative to control. As to conditions: route oral. The arrangement: scale not given: the % may be the effect or the level left. It is filed as functional. In a few lines: as §2
In data set [5] the test system is Mus musculus. Put plainly: Increase in body weight in orally dosed db/db mouse at 1 mg/kg after 8 days relative to control. In kind it is functional. The settings on record: route oral. Put shortly: as §2
Data set [6] relates to Mus musculus. Put plainly: Reduction of plasma glucose in orally dosed db/db mouse at 10 mg/kg after 8 days relative to control. It is filed as functional. Also on record: scale not given: the % may be the effect or the level left. The settings on record: route oral. Put shortly:
as §2

Data set [7] deals with Mus musculus. Put plainly: Reduction of plasma glucose in orally dosed db/db mouse at 1 mg/kg after 8 days relative to control. It is filed as functional. Also on record: scale not given: the % may be the effect or the level left. As to conditions: route oral. Put shortly: as §2
A short description of data set [8]: Half life in orally dosed Sprague-Dawley rat. In kind it is ADME, organism-based. The settings on record: in vivo, po. Put shortly: as §1
The target of data set [9] is T2, Peroxisome proliferator-activated receptor alpha (Homo sapiens, UniProt Q07869).
T2 sequence (Q07869 whole entry): T1 sequence (whole entry)
The data set can be described thus: Displacement of radiolabeled GW-2331 from human PPAR alpha by SPA binding assay.

For data set [10], the system named is Mus musculus. Put plainly: Increase in body weight in orally dosed db/db mouse at 10 mg/kg in a 8 day study. It is filed as functional. As to conditions: route oral. In a few lines: as §2
The target in data set [11] is T2, Peroxisome proliferator-activated receptor alpha. The data set can be described thus: Agonist activity at human PPAR alpha in a HepG2 cells by PPAR-GAL4 transactivation assay. In kind it is functional, cell-based.
For data set [12], the system named is Mus musculus. Put plainly: Reduction of hematocrit in orally dosed db/db mouse at 10 mg/kg after 8 days relative to control. As to conditions: route oral. Also on record: scale not given: the % may be the effect or the level left. In kind it is functional. Put shortly:
as §2

A short description of data set [13]: Clearance in iv dosed Sprague-Dawley rat. It is filed as ADME, organism-based. The settings on record: in vivo. Put shortly: as §1
In data set [14] the test system is Mus musculus. The data set can be described thus: Reduction of plasma triglycerides in orally dosed db/db mouse at 10 mg/kg after 8 days relative to control. In kind it is functional. Also on record: scale not given: the % may be the effect or the level left. The settings on record: route oral. In a few lines:
as §2

In the case of `CO[C@@](C)(Cc1ccc(OCCc2nc(-c3ccccc3)oc2C)nc1)C(=O)O`, the %max in data set [1] amounted to 99%. In data set [2], the bioavailability (as a rule, the share of a dose that reaches the circulation, judged against a reference dose that is usually intravenous) turned out to be 87%. The Activity with Mus musculus [3] amounted to 177%; in the data set on Mus musculus [4], 3.8%; with Mus musculus [5], 13.2%; in the data set with Mus musculus [6], 106%; in the data set with Mus musculus [7], 88%; in the data set on Mus musculus [10], 16.8%. The values for the Activity with Mus musculus [12] and with Mus musculus [14] were 7.2% and 205%, respectively. The half-life (as a rule, how long it takes for the measured level to halve) in [8] is 9.7 h. Also, the inhibition constant (Ki) (usually a dissociation constant, usually derived from enzyme kinetics or from competition with a known ligand) in [9] was 570 nM. The EC50 (as a rule, the midpoint of the concentration-response curve) in [11] turned out to be 111 nM. Further, the clearance (commonly the volume of plasma or blood freed of the substance per unit of time) in data set [13] came out at 2.2 mL/min/kg.
